Assay outcomes as filed in PubChem.
UCH37 DUB inh: human UCH37 deubiquitinating enzyme inhibition; inhibition, % (test concentration not listed); AID 588478; purified proteasome/UCH37, Ub-AMC cleavage fluorescence; Q9Y5K5; 0.33% of 330,000 active;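 active = mean inhibition over replicate wells above about 20%, limit read from the data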;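 also: 0% = compound-free wells with enzyme and 100% = wells lacking proteasome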
Target sequence (Q9Y5K5 whole entry, looked up): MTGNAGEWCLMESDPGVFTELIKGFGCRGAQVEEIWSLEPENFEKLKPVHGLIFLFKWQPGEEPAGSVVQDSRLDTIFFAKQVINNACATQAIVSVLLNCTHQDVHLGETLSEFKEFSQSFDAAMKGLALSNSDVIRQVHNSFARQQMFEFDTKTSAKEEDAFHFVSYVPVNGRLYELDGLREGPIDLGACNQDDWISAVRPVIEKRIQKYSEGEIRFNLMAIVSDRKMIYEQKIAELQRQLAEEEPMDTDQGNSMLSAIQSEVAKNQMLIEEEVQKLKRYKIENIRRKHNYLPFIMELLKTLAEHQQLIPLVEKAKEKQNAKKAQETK
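System: Proteasome-associated human UCH37 deubiquitinase; Input: 0.15 nM proteasome in added enzyme buffer; Also added: Ub-AMC substrate from 1 µM stock; Incubation: 30 min compound-proteasome preincubation then 25 min substrate reaction, room temperature; Detection: fluorescence, ex 355 nm, em 460 nm; Read-out: % inhibition of Ub-AMC cleavage fluorescence; Benchmarks: no-proteasome and no-compound wells.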
MEKK2 mut-MEK5: signal of MEK5 binding to mutant human MEKK2 PB1 domain | AID 1530 | bead flow cytometry, Alexa488-MEK5 binding to MEKK2 mutant | 0.35% of 290,000 active | percent response, % at 10 µM; in the data active = percent response above about 24%, passing the limit was not always enough
MEKK3 PB1 HTS: modulators (inhibitors or enhancers) of MEK5 binding to human MEKK3 PB1 domain. Q99759. bead-based flow cytometry, Alexa488-MEK5 binding to MEKK3; actives lie on both sides; 0 = blocked by unlabeled MEK5, 100 = vehicle. binding response (% of control), % at 10 µM. 1.4% of 290,000 active;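 active = binding response more than 3 SD above or below the average of its plate-row segment, actives on both sides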;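 also: Alexa488 bead fluorescence after subtracting the streptavidin-only scavenger bead signal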
MEKK2wt PB1 HTS: raises or lowers MEK5 binding to wildtype human MEKK2 PB1 domain; Q9Y2U5; bead flow cytometry, Alexa488-MEK5 binding to MEKK2 WT; actives lie on both sides; binding response (% of control), % at 10 µM; 1.1% of 290,000 active; AID 1531; in the data active = binding response below about 67% or above about 130%
Apaf1 inhib: blocks human Apaf-1 apoptosome activity; O14727; reconstituted apoptosome caspase-3 activity, DEVD-Rh110 fluorescence; inhibition, % at 20 µM; 0.71% of 330,000 active; active = inhibition of at least 40% at 20 µM;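 also: plate controls were DMSO wells for no effect and DEVD-CHO caspase inhibitor wells for full effect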
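detection = Rh110 fluorescence intensity | test system = biochemical Apaf-1 apoptosome reconstitution | also added = cytochrome c and DEVD-Rh110 substrate | schedule = 30 min plus 50 min, RT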
UBC13 inh: blocks human UBC13 polyubiquitin chain formation; P61088; 0.47% of 330,000 active; TR-FRET; inhibition, % at 20 µM; in the data active = inhibition above about 45%, passing the limit was not always enough
Target sequence (P61088 whole entry, looked up): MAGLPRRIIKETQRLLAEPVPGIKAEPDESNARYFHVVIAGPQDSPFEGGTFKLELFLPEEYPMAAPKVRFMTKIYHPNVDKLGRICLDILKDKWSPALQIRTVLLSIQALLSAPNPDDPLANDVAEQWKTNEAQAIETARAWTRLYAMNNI
MEKK2wt confirm: raises or lowers MEK5 binding to wildtype human MEKK2, retest | shares compounds with MEKK3 PB1 HTS | bead flow cytometry, Alexa488-MEK5 binding to MEKK2 WT; actives lie on both sides | binding response (% of control), % at 10 µM | 2.4% of 5,900 active; in the data active = binding response below about 16% or above about 210%; inactive = in between
MEKK2mut-MEK5: signal of MEK5 binding to mutant human MEKK2, retest; shares compounds with MEKK3 PB1 HTS; AID 1893; percent response, % at 10 µM; 2% of 5,900 active; bead flow cytometry, Alexa488-MEK5 binding to MEKK2 mutant; in the data active = percent response mostly above about 71%, no sharp cut-off; inactive = mostly below about 38%;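 also: higher means compound restores mutant binding toward wildtype level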
MEKK3-MEK5 inh: MEKK3-MEK5 PB1 inhibition, single concentration confirmation | shares compounds with MEKK3 PB1 HTS | binding response (% of control), % at 10 µM | AID 1894 | 1.8% of 5,900 active | bead flow cytometry, Alexa488-MEK5 binding to MEKK3; active compounds read low;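 active = binding response below 72% of control, or above a set upper limit, though filed actives all read lower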;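 also: 100% = DMSO only wells and 0% = binding blocked by excess unlabeled MEK5; lower values mean stronger disruption of MEK5 binding to MEKK3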
Numbers without * were called inactive; x = no result shown; [ ] = another dose, or the depositor's remark. Hits are enriched below; roughly 3% of the tested compounds scored in any of these assays.

SMILES | UCH37 DUB inh | MEKK2 mut-MEK5 | MEKK3 PB1 HTS | MEKK2wt PB1 HTS | Apaf1 inhib | UBC13 inh | MEKK2wt confirm | MEKK2mut-MEK5 | MEKK3-MEK5 inh
O=C(CCN1C(=O)c2ccccc2C1=O)Nc1sc2c(c1C(=O)NCC1CCCO1)CCC2 (centres undefined) | x | -2 | 99 | 102 | 23 | -6 | x | x | x
COc1cc(OC)c(OC)cc1CNc1nnnn1C | 1 | 14 | 105 | 103 | -15 | 2 | x | x | x
Cc1ccc2nc(CSc3nnc(-c4ccco4)o3)cc(=O)n2c1 | -3 | -3 | 71*[inhibitor] | 91 | 10 | 1 | 105 | -1 | 107
CC1(C)CC(=O)C([N+](=O)[O-])=C(NCCCC(=O)O)C1 | 5 | -1 | 64*[inhibitor] | 97 | -5 | -6 | 98 | -3 | 100
CCCN(C(=O)Cc1nc(N)n[nH]1)C1(C(=O)Nc2c(C)cccc2C)CCCCC1 | 5 | 7 | 111 | 109 | 15 | -7 | x | x | x
Cc1nc2ccccc2c(-c2ccccc2)c1CC(=O)O | 2 | 3 | 168* | 114 | -5 | 1 | 111 | 2 | 105
CCNC(=O)NC(=O)CSc1ccc(NC(C)=O)cc1 | 5 | 0 | 98 | 103 | 1 | 4 | x | x | x
O=C(NNc1cc(Cl)ccc1Cl)c1cccs1 | 2 | 25 | 130* | 127 | 2 | -2 | 107 | 1 | 107
CC1C(c2ccccc2)N(C)CCC12NC(=O)NC2=O (centres undefined) | 0 | -45 | 4.0*[inhibitor] | 6.0*[inhibitor] | -4 | -4 | 101 | -1 | 105
CCCN1C(=O)/C(=C/C=C2\N(CC)c3ccccc3C2(C)C)SC1=S | 9 | 151* | 68*[inhibitor] | 134 | 8 | -186 | 71 | -14 | 90
O=C(COC(=O)c1ccccc1SCC(=O)N1CCCC1)NC1CCCCC1 | 0 | x | x | x | -1 | -3 | x | x | x
O=[N+]([O-])c1cccc(N=Nc2ccc(O)cc2O)c1 | 14 | x | x | x | x | x | x | x | x
CCN(CC)c1ccc(/C=C(\C#N)C(=O)c2ccc(Br)cc2)cc1 | 13 | 153* | 123 | 148* | x | x | 49 | -48 | 85
O=C(O)c1cccc(N/N=C/C2=C(Cl)c3cc(Cl)ccc3SC2)c1 | x | -79 | 28*[inhibitor] | 10*[inhibitor] | x | x | 104 | 1 | 107
C[N+](C)(C)c1ccc(C=NNc2nc(Cl)c(C#N)c(Cl)c2Cl)cc1 | 11 | x | x | x | x | x | x | x | x
Cc1cccc(OCC(=O)Nc2ccc3c(c2)nc(CN2CCCCC2)n3C)c1 | -5 | 24 | 118 | 119 | 2 | 0 | x | x | x
CN(Cc1ccccc1)S(=O)(=O)c1ccc2c(c1)n(C)c(=O)n2C | 4 | -41 | 2.0*[inhibitor] | 1.0*[inhibitor] | 4 | -3 | 101 | 5 | 103
Cc1ccc2c(c1)[nH]c1c(N3CCN(Cc4ccccc4)CC3)ncnc12 | -23 | 18 | 109 | 158* | 1 | 11 | 119 | 13 | 106
COC(=O)c1cc(S(=O)(=O)N2CCOCC2)c(N2CCOCC2)cc1N1CCOCC1 | x | 14 | 112 | 112 | x | x | x | x | x
COc1ccc2[nH]c(=O)c(CN(C(=O)NC3CCCCC3)C3CCCCC3)cc2c1 | -51 | 1 | 109 | 106 | 1 | 6 | x | x | x
CCN(CC)c1ccc(C=Nc2cccnc2Cl)c(O)c1 | 14 | -5 | 92 | 66*[inhibitor] | 14 | -7 | 97 | 2 | 102
